Data from ChEMBL document CHEMBL4819015, “Design, synthesis, and biological evaluation of hederagenin derivatives with improved aqueous solubility and tumor resistance reversal activity” (Eur J Med Chem, 2021).
≈ marks a conversion by molar mass, not a printed value.

Key:
[1] = target: T1, ATP-dependent translocase ABCB1 (Homo sapiens, UniProt P08183); test: Reversal of P-glycoprotein mediated multidrug resistance in human KBV cells assessed as paclitaxel-mediated apoptosis by measuring accumulation of cells in Sub-G1 phase in at 10 uM measured by flowcytometry method (Rvb (paclitaxel)= 2.1%); assay type: cell-based
T1 sequence (P08183 whole entry): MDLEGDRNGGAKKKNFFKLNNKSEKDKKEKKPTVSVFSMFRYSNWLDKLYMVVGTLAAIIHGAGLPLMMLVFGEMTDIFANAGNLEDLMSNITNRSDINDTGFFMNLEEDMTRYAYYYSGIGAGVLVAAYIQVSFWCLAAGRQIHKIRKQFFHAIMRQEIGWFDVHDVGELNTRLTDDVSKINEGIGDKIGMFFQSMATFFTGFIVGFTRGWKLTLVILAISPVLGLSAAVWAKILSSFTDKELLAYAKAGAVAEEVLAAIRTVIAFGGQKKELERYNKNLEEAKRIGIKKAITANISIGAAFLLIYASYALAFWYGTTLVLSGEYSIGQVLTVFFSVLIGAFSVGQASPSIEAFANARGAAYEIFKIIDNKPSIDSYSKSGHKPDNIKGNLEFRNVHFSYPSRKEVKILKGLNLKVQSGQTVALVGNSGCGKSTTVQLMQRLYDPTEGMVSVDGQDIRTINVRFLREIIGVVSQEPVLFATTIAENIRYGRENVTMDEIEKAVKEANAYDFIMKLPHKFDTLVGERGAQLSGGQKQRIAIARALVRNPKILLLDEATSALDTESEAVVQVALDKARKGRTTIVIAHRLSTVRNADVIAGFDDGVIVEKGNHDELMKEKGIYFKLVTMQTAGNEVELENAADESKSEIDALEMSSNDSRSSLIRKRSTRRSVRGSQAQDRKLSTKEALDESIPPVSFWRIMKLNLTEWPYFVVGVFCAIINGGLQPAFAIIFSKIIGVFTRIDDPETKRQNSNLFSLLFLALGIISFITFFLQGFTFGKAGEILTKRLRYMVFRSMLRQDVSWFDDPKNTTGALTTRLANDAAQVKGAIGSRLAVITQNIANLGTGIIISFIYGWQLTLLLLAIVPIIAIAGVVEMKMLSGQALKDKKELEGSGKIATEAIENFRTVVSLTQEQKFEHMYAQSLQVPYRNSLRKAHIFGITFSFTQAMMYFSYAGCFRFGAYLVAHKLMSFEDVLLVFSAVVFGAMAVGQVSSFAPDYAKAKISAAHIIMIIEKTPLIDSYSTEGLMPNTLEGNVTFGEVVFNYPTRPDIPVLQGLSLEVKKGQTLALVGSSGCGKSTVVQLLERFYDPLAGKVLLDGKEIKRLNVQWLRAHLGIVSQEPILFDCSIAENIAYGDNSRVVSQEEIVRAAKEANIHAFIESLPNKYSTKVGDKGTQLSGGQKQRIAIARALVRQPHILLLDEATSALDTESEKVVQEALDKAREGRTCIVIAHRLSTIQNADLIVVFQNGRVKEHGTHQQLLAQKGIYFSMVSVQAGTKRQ

[2] = Antiproliferative activity against human KBV cells in presence of 100 nM Paclitaxel; assay type: functional, cell-based
Procedure, shortened: (§1)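 KBV or MCF-7T cells were grown in DMEM with 10% heat-inactivated FCS, penicillin/streptomycin, 37 °C and 5% CO2, with periodic 10 nM paclitaxel to keep resistance; cells were used in exponential phase. Cells were exposed to test articles for 72 h, given MTT for about 2 h, the medium was removed and DMSO added. A570 gave the survival rate.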

[3] = target: T1, ATP-dependent translocase ABCB1; test: Reversal of P-glycoprotein mediated multidrug resistance in human KBV cells assessed as paclitaxel-mediated apoptosis by measuring accumulation of cells in Sub-G1 phase in at 5 uM measured by flowcytometry method (Rvb (paclitaxel)= 2.1%); assay type: cell-based
[4] = Induction of apoptosis in human KBV cells assessed as accumulation of cells in Sub-G1 phase at 10 uM measured by flowcytometry method (reference value: 1.9%); assay type: functional
[5] = Antitumour activity against human KBV cells xenografted in nude mouse assessed as paclitaxel-mediated tumour growth inhibition at 10 mg/kg; assay type: functional; conditions: read-out: TGI
[6] = target: T1, ATP-dependent translocase ABCB1; test: Reversal of P-glycoprotein mediated multidrug resistance in human KBV cells assessed as potentiation of paclitaxel-induced cytotoxicity by measuring cell survival rate at 10 uM measured after 72 hrs by MTT assay; assay type: cell-based; procedure, shortened: as §1
[7] = Aqueous solubility of compound in deionized water at 37 degC measured by UV-vis spectrophotometry
[8] = Cytotoxicity against human KBV cells assessed as cell survival at 10 uM measured after 72 hrs by MTT assay; assay type: functional; conditions: read-out: Activity; procedure, shortened: as §1
[9] = target: T1, ATP-dependent translocase ABCB1; test: Inhibition of P-glycoprotein mediated Flutax1 efflux in human KBV cells assessed as Flutax1 accumulation at 5 uM […] by flowcytometry; assay type: cell-based
[10] = Stability of compound in presence of Porcine liver esterase assessed as residual activity at pH 7.4 measured after 4 hrs; assay type: ADME; conditions: pig, read-out: Stabilty
Procedure, shortened: (§2)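 Compound in PBS pH 7.4 with porcine liver esterase, shaken at 37 °C. Aliquots were taken at set times, diluted 10-fold and centrifuged at 14,000 rpm for 5 min. Supernatants were run on C18 HPLC with isocratic 95% methanol/water (0.1% TFA) at 1 mL/min, UV 306 nm. Percent remaining is relative to the 0 h sample.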

[11] = Stability of compound in presence of Porcine liver esterase assessed as residual activity at pH 7.4 measured after 24 hrs; assay type: ADME; conditions: pig, read-out: Stabilty; procedure, shortened: as §2
[12] = target: T1, ATP-dependent translocase ABCB1; test: Inhibition of P-glycoprotein mediated Rhodamine-123 efflux in human KBV cells assessed as Rhodamine-123 accumulation measured after 2 hrs by flowcytometry; assay type: cell-based; conditions: dose 5-10 µM
Procedure, shortened: (§3)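 KBV or MCF-7T cells were pretreated with or without compound for 2 h, then loaded with rhodamine 123 for 30 min. Cells were harvested and washed three times in PBS. Flow cytometry of 10,000 cells gave mean fluorescence intensity; mean ± SD, n = 3.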

[13] = Stability of compound in presence of Porcine liver esterase assessed as residual activity at pH 7.4 measured after 12 hrs; assay type: ADME; conditions: pig, read-out: Stabilty; procedure, shortened: as §2
[14] = target: T1, ATP-dependent translocase ABCB1; test: Inhibition of P-glycoprotein mediated Rhodamine-123 efflux in human MCF-7T cells assessed as Rhodamine-123 accumulation measured after 2 hrs by flowcytometry; assay type: cell-based; conditions: dose 5-10 µM; procedure, shortened: as §3
[15] = target: T1, ATP-dependent translocase ABCB1; test: Inhibition of P-glycoprotein mediated Flutax1 efflux in human KBV cells assessed as Flutax1 accumulation at 10 uM measured after 2 hrs by flowcytometry; assay type: cell-based; conditions: mcf-t, in the assay text read “human MCF-7T cells” for “human KBV cells”
[16] = Cytotoxicity against human KBV cells assessed as cell survival measured after 72 hrs by MTT assay; assay type: functional, cell-based; procedure, shortened: as §1
[17] = Cytotoxicity against human MCF-T cells assessed as cell survival measured after 72 hrs by MTT assay; assay type: functional, cell-based; procedure, shortened: as §1

Compound	cell survival rate [6] [%]	viability at 10 µM [8] [%]	also measured
CC1(C)CC[C@]2(C(=O)OCc3ccccc3)CC[C@]3(C)C(=CC[C@@H]4[C@@]5(C)Cc6nccnc6[C@@](C)(CO)[C@@H]5CC[C@]43C)[C@@H]2C1	18.17	–	Activity [1]: 25.4%; IC50 [2]: 2.39 nM; Activity [3]: 15.6%; Activity [4]: 2.3%; inhibition in vivo at 10 mg/kg [5]: 41.9%; solubility ([7]; pH 7.4, read-out: solubility): 1.2 µg/mL (≈ 2.01 µM)
CN(C)CCCOC(=O)[C@]12CCC(C)(C)C[C@H]1C1=CC[C@@H]3[C@@]4(C)Cc5nccnc5[C@@](C)(CO)[C@@H]4CC[C@@]3(C)[C@]1(C)CC2	12.65	67.5	–
CCN1CCN(C(=O)[C@]23CCC(C)(C)C[C@H]2C2=CC[C@@H]4[C@@]5(C)Cc6nccnc6[C@@](C)(CO)[C@@H]5CC[C@@]4(C)[C@]2(C)CC3)CC1	16.67	120	–
CC1(C)CC[C@]2(C(=O)OCC(=O)OCCOCCOCCOCCO)CC[C@]3(C)C(=CC[C@@H]4[C@@]5(C)Cc6nccnc6[C@@](C)(CO)[C@@H]5CC[C@]43C)[C@@H]2C1	25.88	75.4	–
CC1(C)CC[C@]2(C(=O)N3CCOCC3)CC[C@]3(C)C(=CC[C@@H]4[C@@]5(C)Cc6nccnc6[C@@](C)(CO)[C@@H]5CC[C@]43C)[C@@H]2C1	16.37	110	–
CC1(C)CC[C@]2(C(=O)OCC(=O)OCCOCCOCCOCCOCCOCCOCCOCCOCCO)CC[C@]3(C)C(=CC[C@@H]4[C@@]5(C)Cc6nccnc6[C@@](C)(CO)[C@@H]5CC[C@]43C)[C@@H]2C1	25.16	76	–
CC1(C)CC[C@]2(C(=O)OCc3ccccc3)CC[C@]3(C)C(=CC[C@@H]4[C@@]5(C)Cc6nccnc6[C@@](C)(COC(=O)CCC(=O)OCCOCCO)[C@@H]5CC[C@]43C)[C@@H]2C1	79.47	72.7	solubility ([7]; pH 7.4): Soluble
CC1(C)CC[C@]2(C(=O)O)CC[C@]3(C)C(=CC[C@@H]4[C@@]5(C)Cc6cn[nH]c6[C@@](C)(CO)[C@@H]5CC[C@]43C)[C@@H]2C1	99.31	109	–
CC1(C)CC[C@]2(C(=O)OCC(=O)OCCOCCO)CC[C@]3(C)C(=CC[C@@H]4[C@@]5(C)Cc6nccnc6[C@@](C)(CO)[C@@H]5CC[C@]43C)[C@@H]2C1	26.15	81.7	–
CC1(C)CC[C@]2(C(=O)OCc3ccccc3)CC[C@]3(C)C(=CC[C@@H]4[C@@]5(C)Cc6cn[nH]c6[C@@](C)(CO)[C@@H]5CC[C@]43C)[C@@H]2C1	21.95	83.1	–
CC1(C)CC[C@]2(C(=O)N3CCCCC3)CC[C@]3(C)C(=CC[C@@H]4[C@@]5(C)Cc6nccnc6[C@@](C)(CO)[C@@H]5CC[C@]43C)[C@@H]2C1	25.27	59.4	–
CN1CCN(C(=O)[C@]23CCC(C)(C)C[C@H]2C2=CC[C@@H]4[C@@]5(C)Cc6nccnc6[C@@](C)(CO)[C@@H]5CC[C@@]4(C)[C@]2(C)CC3)CC1	23.51	124	–
CC1(C)CC[C@]2(C(=O)OCc3ccccc3)CC[C@]3(C)C(C(=O)C[C@@H]4[C@@]5(C)Cc6nccnc6[C@@](C)(CO)[C@@H]5CC[C@]43C)[C@@H]2C1 (some centres undefined)	20.77	129	–
CC1(C)CC[C@]2(C(=O)OCc3ccccc3)CC[C@]3(C)C(=CC[C@@H]4[C@@]5(C)Cc6nccnc6[C@@](C)(COC(=O)CCC(=O)OCCOCCOCCOCCOCCOCCOCCOCCOCCOCCOCCOCCOCCO)[C@@H]5CC[C@]43C)[C@@H]2C1.CO	15.93	69.7	solubility ([7]; pH 7.4, read-out: solubility): 789 µg/mL
CC1(C)CC[C@]2(C(=O)OCC(=O)OCCOCCOCCO)CC[C@]3(C)C(=CC[C@@H]4[C@@]5(C)Cc6nccnc6[C@@](C)(CO)[C@@H]5CC[C@]43C)[C@@H]2C1	28.76	80.5	–
Cc1nc2c(s1)C[C@@]1(C)[C@@H](CC[C@]3(C)[C@@H]1CC=C1[C@@H]4CC(C)(C)CC[C@]4(C(=O)O)CC[C@]13C)[C@]2(C)CO	61.78	96	–
CC1(C)CC[C@]2(C(=O)OCc3ccccc3)CC[C@]3(C)C(=CC[C@@H]4[C@@]5(C)Cc6nccnc6[C@@](C)(COC(=O)CCC(=O)OCCOCCOCCOCCO)[C@@H]5CC[C@]43C)[C@@H]2C1	11.97	90.3	Activity [1]: 48.9%; Activity [9]: Active; remaining at 4 h [10]: 98.3%; Activity [3]: 20.7%; remaining at 24 h [11]: 78.9%; Activity [12]: Dose-Dependent Effect; remaining at 12 h [13]: 81.8%; Activity [4]: 2.4%; Activity [14]: Dose-Dependent Effect; Activity [15]: Active; solubility ([7]; pH 7.4, read-out: solubility): 21.6 µg/mL (≈ 24.7 µM)
Cc1nc2c(s1)C[C@@]1(C)[C@@H](CC[C@]3(C)[C@@H]1CC=C1[C@@H]4CC(C)(C)CC[C@]4(C(=O)OCc4ccccc4)CC[C@]13C)[C@]2(C)CO	27.85	98.6	–
CC1(C)CC[C@]2(C(=O)OCC(=O)OCCOCCOCCOCCOCCOCCOCCOCCOCCOCCOCCOCCOCCO)CC[C@]3(C)C(=CC[C@@H]4[C@@]5(C)Cc6nccnc6[C@@](C)(CO)[C@@H]5CC[C@]43C)[C@@H]2C1	39.13	73.3	–
CC1(C)CC[C@]2(C(=O)OCc3ccccc3)CC[C@]3(C)C(=CC[C@@H]4[C@@]5(C)Cc6nccnc6[C@@](C)(COC(=O)CCC(=O)OCCOCCOCCOCCOCCOCCOCCOCCOCCO)[C@@H]5CC[C@]43C)[C@@H]2C1	15.38	70.6	solubility ([7]; pH 7.4, read-out: solubility): 546 µg/mL (≈ 500 µM)
CC1(C)CC[C@]2(C(=O)OCc3ccccc3)CC[C@]3(C)C(=CC[C@@H]4[C@@]5(C)Cc6nccnc6[C@@](C)(COC(=O)CCC(=O)OCCOCCOCCO)[C@@H]5CC[C@]43C)[C@@H]2C1	43.54	82.5	solubility ([7]; pH 7.4): Soluble
COc1ccc(CCN(C)CCCC(C#N)(c2ccc(OC)c(OC)c2)C(C)C)cc1OC (centres undefined)	–	–	Activity [3]: 40.6%; Activity [4]: 2.4%
CC1(C)CC[C@]2(C(=O)O)CC[C@]3(C)C(=CC[C@@H]4[C@@]5(C)CC[C@H](O)[C@@](C)(CO)[C@@H]5CC[C@]43C)[C@@H]2C1 [HEDERAGENIN]	107.17	–	–
CC(=O)O[C@H]1C(=O)[C@@]2(C)[C@H]([C@H](OC(=O)c3ccccc3)[C@]3(O)C[C@H](OC(=O)[C@H](O)[C@@H](NC(=O)c4ccccc4)c4ccccc4)C(C)=C1C3(C)C)[C@]1(OC(C)=O)CO[C@@H]1C[C@@H]2O [PACLITAXEL]	103.48	–	IC50 [16]: 778 nM; Activity [4]: 2.1%
CC[C@]1(O)C[C@H]2CN(CCc3c([nH]c4ccccc34)[C@@](C(=O)OC)(c3cc4c(cc3OC)N(C=O)[C@H]3[C@@](O)(C(=O)OC)[C@H](OC(C)=O)[C@]5(CC)C=CCN6CC[C@]43[C@@H]65)C2)C1 [VINCRISTINE]	–	–	IC50 [17]: 9.45 nM
